In publication PMC3215888 (Cancer Chemotherapy and Pharmacology, 2011):
Several values for one entry are separate records, joined by “and”; a condition that tells them apart may be missing. Equal entries are not always repeated. Where two headings read alike, the source gives them in different places.

Legend:
[1] = system: solid tumor and ALL xenograft models; experiment: EFS activity across all xenograft models at the MTD; format: in vivo, mice; conditions: MTD 20.8 mg/kg
[2] = system: OS-1 Osteosarcoma xenograft; format: in vivo, mice
Procedure, shortened: (§1)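 Female CB17 scid mice bearing subcutaneous tumors, 10 per group. Dosed by oral gavage twice daily, 5 days weekly for 6 weeks, at 20.8, 10.4, 5.2 or 2.6 mg/kg, in 10% 2-hydroxypropyl-β-cyclodextrin/1% sodium bicarbonate. Event = quadrupled tumor volume; EFS by Kaplan–Meier, exact log-rank test. Per-mouse scores PD/SD/PR (≥50% regression)/CR (<0.10 cm3)/MCR; group median reported. PR, CR and MCR count as objective responses.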

KT-10 Wilms xenograft = format: in vivo, mice
Procedure, shortened: as §1

Ewing sarcoma cell lines = experiment: DIMSCAN in vitro testing, 96 h, Ewing panel; format: cell-based
Procedure, shortened: (§2)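 Neuroblastoma and Ewing sarcoma lines, STR-verified and maintained as in the originators' reports. Exposed for 96 h to test compound (DMSO stock diluted in medium) at 1 nM–10 μM. Viable cells quantified by fluorescein diacetate fluorescence with DIMSCAN digital image microscopy. Absolute IC50 = concentration giving 50% growth inhibition vs controls. Relative IC50 = concentration giving 50% of the maximum inhibitory effect.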

[3] = system: COG-E-352 Ewing sarcoma cell line; experiment: DIMSCAN in vitro testing, 96 h; format: cell-based; conditions: for IC50: 96 h
Procedure, shortened: as §2

[4] = system: TC-32 Ewing sarcoma cell line; experiment: DIMSCAN in vitro testing, 96 h; format: cell-based; conditions: for IC50: Homo sapiens, TC-32, 96 h
Procedure, shortened: as §2

[5] = system: NB-EBc1 neuroblastoma cell line; experiment: DIMSCAN in vitro testing, 96 h; format: cell-based; conditions: for IC50: Neuroblastoma cell, 96 h
Procedure, shortened: as §2

[6] = system: CHLA-9 Ewing sarcoma cell line; experiment: DIMSCAN in vitro testing, 96 h; format: cell-based; conditions: for IC50: 96 h
Procedure, shortened: as §2

[7] = system: CHLA-90 neuroblastoma cell line; experiment: DIMSCAN in vitro testing, 96 h; format: cell-based; conditions: for IC50: Neuroblastoma cell, 96 h
Procedure, shortened: as §2

[8] = system: CHLA-56 Ewing sarcoma cell line; experiment: DIMSCAN in vitro testing, 96 h; format: cell-based
Procedure, shortened: as §2

[9] = system: NB-1643 neuroblastoma cell line; experiment: DIMSCAN in vitro testing, 96 h; format: cell-based; conditions: for IC50: NB-1643, 96 h
Procedure, shortened: as §2

[10] = system: PPTP in vivo xenograft models; experiment: Objective responses by AURKA copy number; design: species or system mice; conditions: MTD
[11] = system: ALL-2 ALL B-precursor xenograft; experiment: ALL xenograft; format: in vivo, mice
Procedure, shortened: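 Female NOD/scid mice inoculated intravenously with leukemia cells, 8 per group. Test compound suspended in 10% 2-hydroxypropyl-β-cyclodextrin/1% sodium bicarbonate in water. Given by oral gavage twice daily, 5 days weekly for 3 weeks, at 20.8, 10.4, 5.2 or 2.6 mg/kg. Blood %hCD45 of leukocytes tracked; event = hCD45 reaching 25%. EFS by Kaplan–Meier, exact log-rank vs controls. Median group response from individual scores.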

[12] = system: SK-N-BE(2) neuroblastoma cell line; experiment: DIMSCAN in vitro testing, 96 h; format: cell-based; conditions: minimum T/C
Procedure, shortened: as §2

Toxicity [13] = format: in vivo, mice; conditions: solid tumor study at the MTD
Procedure, shortened: (§3)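 Deaths counted in control and treated arms of the xenograft efficacy studies (10 mice per solid tumor group, 8 per ALL group). A group would be excluded from analysis if mortality exceeded 25%.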

Toxicity [14] = format: in vivo, mice; conditions: leukemia models at the MTD
Procedure, shortened: as §3

neuroblastoma cell lines = experiment: DIMSCAN in vitro testing, 96 h, neuroblastoma panel; format: cell-based
Procedure, shortened: as §2

COc1cc(Nc2ncc3c(n2)-c2ccc(Cl)cc2C(c2c(F)cccc2OC)=NC3)ccc1C(=O)O [MLN8237]
evaluable lines meeting the criteria for high activity (EFS T/C) [1]: Eight out of 11 | EFS T/C ([2]; 2.6 mg/kg): >1.5 | Median group response ([2]; 2.6 mg/kg): PD2 (if the TGD value >1.5, the mouse was considered PD2) | Response activity ([2]; 2.6 mg/kg): Int | Tumor volume T/C ([2]; 2.6 mg/kg): 0.75 | Median RTV/hCD45 at end of study ([2]; 2.6 mg/kg): 3.5 | EFS T/C ([2]; 5.2 mg/kg): >1.5 | Median group response ([2]; 5.2 mg/kg): PD2 (if the TGD value >1.5, the mouse was considered PD2) | Response activity ([2]; 5.2 mg/kg): Int | Tumor volume T/C ([2]; 5.2 mg/kg): 0.70 | Median RTV/hCD45 at end of study ([2]; 5.2 mg/kg): 3.4 | EFS T/C ([2]; 10.4 mg/kg): >1.5 | Median group response ([2]; 10.4 mg/kg): PD2 (if the TGD value >1.5, the mouse was considered PD2) | Response activity ([2]; 10.4 mg/kg): Int | Tumor volume T/C ([2]; 10.4 mg/kg): 0.56 | Median RTV/hCD45 at end of study ([2]; 10.4 mg/kg): 2.0 | EFS T/C ([2]; 20.8 mg/kg): >1.5 | Response activity ([2]; 20.8 mg/kg): Int | Tumor volume T/C ([2]; 20.8 mg/kg): 0.45 | Median RTV/hCD45 at end of study ([2]; 20.8 mg/kg): 0.8 | EFS T/C (KT-10 Wilms xenograft; 2.6 mg/kg): 1.0 | EFS activity (KT-10 Wilms xenograft; 2.6 mg/kg): Low | Estimate of median time to event (KT-10 Wilms xenograft; 2.6 mg/kg): 9.6 days | Median group response (KT-10 Wilms xenograft; 2.6 mg/kg): PD1 (if the TGD value ≤1.5, that mouse was considered PD1) | Response activity (KT-10 Wilms xenograft; 2.6 mg/kg): Low | Tumor volume T/C (KT-10 Wilms xenograft; 2.6 mg/kg): 0.84 | Median RTV/hCD45 at end of study (KT-10 Wilms xenograft; 2.6 mg/kg): >4 | EFS T/C (KT-10 Wilms xenograft; 5.2 mg/kg): 1.7 | EFS activity (KT-10 Wilms xenograft; 5.2 mg/kg): Low | Estimate of median time to event (KT-10 Wilms xenograft; 5.2 mg/kg): 16.0 days | Median group response (KT-10 Wilms xenograft; 5.2 mg/kg): PD2 (if the TGD value >1.5, the mouse was considered PD2) | Response activity (KT-10 Wilms xenograft; 5.2 mg/kg): Int | Tumor volume T/C (KT-10 Wilms xenograft; 5.2 mg/kg): 0.71 | Median RTV/hCD45 at end of study (KT-10 Wilms xenograft; 5.2 mg/kg): >4 | EFS T/C (KT-10 Wilms xenograft; 10.4 mg/kg): 1.5 | EFS activity (KT-10 Wilms xenograft; 10.4 mg/kg): Low | Estimate of median time to event (KT-10 Wilms xenograft; 10.4 mg/kg): 14.6 days | Median group response (KT-10 Wilms xenograft; 10.4 mg/kg): PD1 (if the TGD value ≤1.5, that mouse was considered PD1) | Response activity (KT-10 Wilms xenograft; 10.4 mg/kg): Low | Tumor volume T/C (KT-10 Wilms xenograft; 10.4 mg/kg): 0.53 | Median RTV/hCD45 at end of study (KT-10 Wilms xenograft; 10.4 mg/kg): >4 | EFS T/C (KT-10 Wilms xenograft; 20.8 mg/kg): >4.4 | EFS activity (KT-10 Wilms xenograft; 20.8 mg/kg): High | Median group response (KT-10 Wilms xenograft; 20.8 mg/kg): MCR | Response activity (KT-10 Wilms xenograft; 20.8 mg/kg): High | Tumor volume T/C (KT-10 Wilms xenograft; 20.8 mg/kg): 0.35 | Median RTV/hCD45 at end of study (KT-10 Wilms xenograft; 20.8 mg/kg): 0.0 | median Ymin, Ewing cell lines (Ewing sarcoma cell lines; median of Ewing panel): 11.4% | IC50 (Ewing sarcoma cell lines; read-out: relative IC50 values, Ewing sarcoma cell lines): 58 nM | IC50 ([3]; read-out: Absolute IC50): 43 nM | IC50 ([3]; read-out: Relative IC50): 35 nM | Ymin ([3]; COG-E-352, minimum T/C): 11.4% | IC50 ([4]; read-out: Absolute IC50): 39 nM | IC50 ([4]; read-out: Relative IC50): 34 nM | Ymin ([4]; TC-32, minimum T/C): 6.5% | Ymin ([5]; NB-EBc1, minimum T/C): 3.6% | IC50 ([5]; read-out: Absolute IC50): 50 nM | IC50 ([5]; read-out: Relative IC50): 49 nM | IC50 ([6]; read-out: Absolute IC50): 18 nM | IC50 ([6]; read-out: Relative IC50): 16 nM | Ymin ([6]; CHLA-9, minimum T/C): 4.2% | Ymin ([7]; CHLA-90, minimum T/C): 16.3% | IC50 ([7]; read-out: Absolute IC50): 61 nM | IC50 ([7]; read-out: Relative IC50): 48 nM | IC50 ([8]; 96 h): > 10000 nM | Ymin ([8]; CHLA-56, minimum T/C): 48.1% | IC50 ([9]; read-out: Absolute IC50): 37 nM | IC50 ([9]; read-out: Relative IC50): 32 nM | Ymin ([9]; NB-1643, minimum T/C): 10.2% | objective responses in tumors with decreased AURKA copy number [10]: 5/8 | objective responses in tumors with increased AURKA gene copy number [10]: 2/14 and 2 | EFS T/C ([11]; 2.6 mg/kg): 2.3 | EFS activity ([11]; 2.6 mg/kg): Int | Estimate of median time to event ([11]; 2.6 mg/kg): 25.2 days | Median group response ([11]; 2.6 mg/kg): PD2 (if the TGD value >1.5, the mouse was considered PD2) | Response activity ([11]; 2.6 mg/kg): Int | Median RTV/hCD45 at end of study ([11]; 2.6 mg/kg): >25% | EFS T/C ([11]; 5.2 mg/kg): >3.8 | EFS activity ([11]; 5.2 mg/kg): Int | Response activity ([11]; 5.2 mg/kg): High | Median RTV/hCD45 at end of study ([11]; 5.2 mg/kg): >25% | EFS T/C ([11]; 10.4 mg/kg): >3.8 | EFS activity ([11]; 10.4 mg/kg): Int | Response activity ([11]; 10.4 mg/kg): High | Median RTV/hCD45 at end of study ([11]; 10.4 mg/kg): 3.1% | EFS T/C ([11]; 20.8 mg/kg): >3.8 | EFS activity ([11]; 20.8 mg/kg): High | Median group response ([11]; 20.8 mg/kg): MCR | Response activity ([11]; 20.8 mg/kg): High | Median RTV/hCD45 at end of study ([11]; 20.8 mg/kg): 0.3% | Ymin [12]: 16.5% | mice that died in the MLN8237 treatment arms (Toxicity [13]): 5 of 90 | mice that died in the MLN8237 treatment arms, percent (Toxicity [13]): 5.6% | mice that died in the treated arm (Toxicity [14]): 5 of 24 | IC50 (neuroblastoma cell lines; Neuroblastoma cell, read-out: relative IC50 values, neuroblastoma panel): 23 nM | median Ymin, neuroblastoma cell lines (neuroblastoma cell lines; median of neuroblastoma panel): 10.4%
